# Compounds with a hit are over-represented: about 1.5% of the library has one in this group of screens.
# Apaf-1 inh – inhibitors of human Apaf-1 apoptosome, primary screen, biochemical, DEVD-Rh110 fluorescence, uHTS; 330,000 compounds, 0.71% hits; AID 489030, 2010; Apoptotic protease-activating factor 1 (Homo sapiens), O14727; reconstituted apoptosome caspase-3 activity; inhibition, % at 20 µM; active = inhibition of at least 40% at 20 µM;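 note: plate controls were DMSO wells for no effect and DEVD-CHO caspase inhibitor wells for full effect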
#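 Material: reconstituted apoptosome with Apaf-1, cytochrome c, caspase-9, procaspase-3, dATP / Buffer or medium: pH 7.5 Hepes buffer with CHAPS, BSA, DTT / Also added: cytochrome c with DEVD-Rh110 / Schedule: compound with Apaf-1, dATP, procaspase-3 30 min, then 50 min reaction, room temperature / Technique: rhodamine 110 fluorescence at Ex 480/Em 540 nm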
# UBC13 polyUb – UBC13 polyubiquitin chain formation inhibitors, primary screen, biochemical, TR-FRET, uHTS; inhibition, % at 20 µM; 330,000 compounds, 0.47% hits; in the data active = inhibition above about 45%, passing the limit was not always enough; inconclusive = no clear call, values can overlap the other calls
# Target sequence (P61088 whole entry, looked up): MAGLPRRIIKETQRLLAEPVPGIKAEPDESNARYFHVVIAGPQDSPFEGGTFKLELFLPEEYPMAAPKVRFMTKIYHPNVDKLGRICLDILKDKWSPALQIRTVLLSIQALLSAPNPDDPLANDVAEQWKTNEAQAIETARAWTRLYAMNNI
# PREPL inh – PREPL enzyme inhibitors, primary screen, biochemical, fluorescence polarization | 320,000 compounds, 0.68% hits | inhibition, % at 5.96 µM | Prolyl endopeptidase-like (Homo sapiens), Q4J6C6 | recombinant PREPL, fluorescence polarization activity-based probe | AID 2751, 2010; in the data active = inhibition above about 43%;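 note: 0% = enzyme with DMSO and 100% = wells lacking enzyme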
# UCH37 inh – inhibitors of human UCH37 deubiquitinase, primary screen, biochemical, Ub-AMC cleavage, fluorescence. inhibition, % (no concentration beside the values). 330,000 compounds, 0.33% hits. purified proteasome/UCH37. Ubiquitin carboxyl-terminal hydrolase isozyme L5 (Homo sapiens), Q9Y5K5;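 active = mean inhibition over replicate wells above about 20%, limit read from the data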;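 note: 0% = compound-free wells with enzyme and 100% = wells lacking proteasome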
#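 Material: human UCH37 enzyme supplied as purified proteasome complex / Amount: 0.15 nM proteasome as dispensed / Buffer or medium: pH 7.4 Tris-HCl (50 mM) with ovalbumin, ATP-MgCl2, DTT / Times: preincubation 30 min, reaction 25 min, room temperature / Technique: AMC fluorescence from Ub-AMC cleavage, excitation 355 nm, emission 460 nm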
# Casp3 counter – CASP3 inhibitor validation, counterassay for project on UBE2N polyubiquitination blockers, biochemical, one dose; shares compounds with UBC13 polyUb; Recombinant caspase-3, Caspase-Glo 3/7 luminescence, 60 min; inhibition, % at 20 µM; 1,400 compounds, 4% hits;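 active = mean inhibition across replicates above about 26%, limit read from the data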;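 note: plate controls were DMSO with caspase-3 for no effect and DMSO wells lacking enzyme for full effect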
# Target sequence (P42574 whole entry, looked up): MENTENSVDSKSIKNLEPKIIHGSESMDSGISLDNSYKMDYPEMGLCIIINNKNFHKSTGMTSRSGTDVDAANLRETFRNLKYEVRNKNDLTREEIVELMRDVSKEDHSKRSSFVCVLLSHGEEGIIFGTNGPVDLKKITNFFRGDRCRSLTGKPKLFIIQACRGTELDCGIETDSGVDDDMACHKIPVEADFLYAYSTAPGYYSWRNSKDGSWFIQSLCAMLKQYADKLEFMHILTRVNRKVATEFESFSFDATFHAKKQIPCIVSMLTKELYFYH
# UBC13 confirm – UBC13 polyubiquitination inhibitors, single-point retest, confirmation, biochemical, TR-FRET, single concentration. 1,400 compounds, 68% hits. inhibition, % at 10 µM. shares compounds with UBC13 polyUb; in the data active = inhibition above about 45%; inconclusive = no clear call, values can overlap the other calls
# The depositor's hits bear a star; ? = inconclusive; / = not tested or not shown.
SMILES,Apaf-1 inh,UBC13 polyUb,PREPL inh,UCH37 inh,Casp3 counter,UBC13 confirm
COc1ccccc1N1CCN(N=Cc2cccc(OC)c2O)CC1,/,/,/,2.6,/,/
Cc1nc(N)sc1C(=O)N/N=C/c1c[nH]c2ccccc12,-14.3,79.2*,11.4,/,14.1,113.7*
Br/C(C=NNc1nc2ccccc2[nH]1)=C\c1ccccc1,/,/,/,-3.5,/,/
C=CCn1c(=O)c(C(=O)Nc2ccccc2C(=O)OCC)c(O)c2ccccc21,1.6,24.3,-9.9,-58.3,/,/
CC(=NNC(=O)c1ccco1)c1cccnc1,/,/,/,1.4,/,/
O=C(CSc1nc2ccsc2c(=O)n1Cc1ccc(C(=O)O)cc1)NCc1ccco1,-3.6,60.7*,-6.1,1.9,1.4,60.3*
Nc1nc(Cl)nc2ccc(Br)cc12,-2.7,49.4*,-1.2,/,-2.7,?
O=C(NNC(=O)c1nn(-c2ccc(F)cc2)ccc1=O)c1ccccc1Cl,0.5,80.9*,16.6,5.9,-3.7,91.0*
CCN1CCN(Cc2ccc(NC(=O)c3ccc(C)c(NC(=O)c4c[nH]c5cc(C(F)(F)F)ccc5c4=O)c3)cc2C(F)(F)F)CC1,39.3,107.5*,-16.1,4.1,-4.6,100.0*
COc1cc(C=NNC(=S)NC(C)C)ccc1OCC(=O)Nc1c(C)cc(C)cc1C,/,/,/,-15.2,/,/
OCCNc1nc(Nc2cc(Cl)ccc2OC2CCCC2)nc(N2CCCC2)n1,33.0,52.1*,4.7,2.3,1.5,36.7
CCC(=O)c1cc2c(C)cc(=O)oc2c(C)c1O,0.0,45.4*,21.4,-1.2,-2.1,?
COc1ccc(C[C@@H]2CN3C(=NC[C@@H]3Cc3ccc(O)cc3)N2C[C@H](C)NC(=O)CCC2CCCCC2)cc1,30.1,56.2*,6.6,0.4,-0.4,38.3
CN1CCN(CCCNC(=O)c2ccc(/C=C3\Oc4ccccc4N(Cc4ccccc4F)C3=O)cc2)CC1,38.0,45.4*,-91.5,-375.9,-4.1,51.6*
CC(=O)c1c(C)oc2c1C(=O)c1ccccc1C2=O,/,/,-4.1,8.4,/,/
C#CCOCCOCCOCCNc1nc(N2CCN(C(=O)[C@H]([C@@H](C)CC)n3cc([C@@H](N)Cc4ccc(O)cc4)nn3)CC2)nc(N2CCN(C(=O)[C@H]([C@@H](C)CC)n3cc([C@@H](N)CC(C)C)nn3)CC2)n1,32.3,68.4*,3.3,1.2,-3.2,40.8
CN1CCN(C2Cc3ccccc3Sc3ccc(Cl)cc32)CC1 (stereo not drawn),37.9,45.0*,-12.8,0.6,-3.8,25.7
CCOc1ccc(C(C(=O)NCC2CCCO2)N(C(=O)c2snc(C(N)=O)c2N)c2ccc3c(c2)OCCO3)cc1 (stereo not drawn),14.1,68.8*,-7.5,-17.1,2.5,64.0*
C#CCOCCOCCOCCNc1nc(N2CCN(C(=O)[C@H]([C@@H](C)CC)n3cc([C@@H](N)CC(C)C)nn3)CC2)nc(N2CCN(C(=O)[C@H](Cc3ccc(O)cc3)n3cc([C@@H](N)C(C)CC)nn3)CC2)n1 (stereo partly drawn),10.2,56.6*,-4.0,0.2,0.1,51.2*
COc1cccc(-c2c(C(=O)NN=Cc3ccc(C)s3)nnn2-c2nonc2N)c1,/,/,/,0.7,/,/
COc1cc(C2C(C#N)=C(N)Oc3n[nH]c(-c4cccs4)c32)cc(OC)c1O (stereo not drawn),-1.2,83.8*,-0.4,1.8,-0.1,87.6*
CN(C)C=Nc1nccc(-c2cccs2)n1,/,/,/,-28.4,/,/
COC(=O)NN=Cc1cccc(OC(=O)c2ccc3c(c2)OCO3)c1,/,/,/,1.6,/,/
COc1ccc(NC(=O)CON=CC(=O)Nc2ccccc2C)c([N+](=O)[O-])c1,/,/,/,1.1,/,/
CC(C)=CC(=O)Nc1nnc(-c2ccccc2)s1,-33.8,-2.1,9.7,2.6,/,/
SMILES,Apaf-1 inh,UBC13 polyUb,PREPL inh,UCH37 inh,Casp3 counter,UBC13 confirm
Cc1ccc(C(=O)NCCCNCCCN(C)C)cn1,-14.1,51.6*,-5.1,3.5,-3.5,35.2
CCOC(=O)c1c(-c2ccccc2)oc2ccc(OCC(O)CNCCN(C)C)cc12 (stereo not drawn),21.0,52.9*,-11.0,-334.6,-0.2,55.5*
CCC(C)(C)NC(=O)CN(C(=O)c1snc(C(N)=O)c1N)c1ccc2c(c1)OCCO2,-5.0,70.2*,-8.0,0.7,-5.7,59.4*
CC[n+]1c(/C=C/Nc2ccccc2)oc2ccccc21,18.0,-12.6,2.5,8.9,/,/
CCOC(=O)c1c(C)c2c(n1C)CCC/C2=N\O,-9.2,78.6*,-1.1,/,-2.0,93.8*
CCCCOc1ccc(C=NNC(=O)C2CCCNC2=O)cc1 (stereo not drawn),/,/,/,3.7,/,/
NC(=S)NN=Cc1coc2cc(Br)ccc2c1=O,/,/,/,6.1,/,/
COC(=O)c1c(-c2ccc(OC)cc2)oc2ccc(-c3cc(OC)c(OC)c(OC)c3)cc12,3.0,52.5*,5.7,/,-1.0,?
CC(=O)Oc1ccc(C=NNC(=O)c2cc3c(ccc4ccccc43)o2)cc1,/,/,/,-90.5,/,/
CCOC(=O)c1cc(-c2ccncc2)nc2c1c(C)nn2C,18.0,113.2*,7.0,-83.2,-2.0,?
Cc1cc(SCC(=O)NC(=O)c2cccn2C)nc2ccccc12,-30.0,55.8*,0.7,4.7,-1.9,67.5*
COc1ccc(NC(=O)CS(=O)CC(=O)Nc2cc(Cl)ccc2OC)cc1 (stereo not drawn),-5.6,53.6*,-0.2,3.9,-2.0,53.3*
Fc1ccc(Nc2nc(NCc3ccco3)c3ccccc3n2)cc1,31.1,53.8*,10.4,-96.9,0.9,73.8*
CCOc1ccc(S(=O)(=O)NCCC2=CCCCC2)c2ccccc12,1.6,9.4,-3.3,1.7,/,/
COC(=O)c1c(-c2ccc(S(C)(=O)=O)cc2)sc2ccc(OC)cc12,25.4,54.5*,22.8,0.2,10.3,41.9
CCCCC(=O)NC(=S)NNC(=O)c1ccc(OC)cc1,-24.1,68.6*,0.8,-1.5,1.9,40.8
O=C(Cn1nc(Cl)nc1Cl)c1ccccc1,-10.5,1.7,1.2,/,/,/
Nc1cccc2nc3ccccc3cc12,-3.1,-15.8,-3.7,-122.9,/,/
CN1CCCC(CC2c3ccccc3Sc3ccccc32)C1 (stereo not drawn),23.2,46.3*,-47.4,3.7,-0.5,27.0
CC(C=NNC(=S)Nc1cccc(S(=O)(=O)N(C)C)c1)c1ccccc1 (stereo not drawn),/,/,/,0.8,/,/
CCN(CC)CCCNc1nc2cc(OC)c(OC)cc2c2nc(-c3ccccc3)nn12,30.7,54.6*,16.8,-59.6,-1.1,45.4*
